Test [1] addresses T1, DNA topoisomerase 1 (Homo sapiens) (UniProt P11387).
T1 sequence (whole entry): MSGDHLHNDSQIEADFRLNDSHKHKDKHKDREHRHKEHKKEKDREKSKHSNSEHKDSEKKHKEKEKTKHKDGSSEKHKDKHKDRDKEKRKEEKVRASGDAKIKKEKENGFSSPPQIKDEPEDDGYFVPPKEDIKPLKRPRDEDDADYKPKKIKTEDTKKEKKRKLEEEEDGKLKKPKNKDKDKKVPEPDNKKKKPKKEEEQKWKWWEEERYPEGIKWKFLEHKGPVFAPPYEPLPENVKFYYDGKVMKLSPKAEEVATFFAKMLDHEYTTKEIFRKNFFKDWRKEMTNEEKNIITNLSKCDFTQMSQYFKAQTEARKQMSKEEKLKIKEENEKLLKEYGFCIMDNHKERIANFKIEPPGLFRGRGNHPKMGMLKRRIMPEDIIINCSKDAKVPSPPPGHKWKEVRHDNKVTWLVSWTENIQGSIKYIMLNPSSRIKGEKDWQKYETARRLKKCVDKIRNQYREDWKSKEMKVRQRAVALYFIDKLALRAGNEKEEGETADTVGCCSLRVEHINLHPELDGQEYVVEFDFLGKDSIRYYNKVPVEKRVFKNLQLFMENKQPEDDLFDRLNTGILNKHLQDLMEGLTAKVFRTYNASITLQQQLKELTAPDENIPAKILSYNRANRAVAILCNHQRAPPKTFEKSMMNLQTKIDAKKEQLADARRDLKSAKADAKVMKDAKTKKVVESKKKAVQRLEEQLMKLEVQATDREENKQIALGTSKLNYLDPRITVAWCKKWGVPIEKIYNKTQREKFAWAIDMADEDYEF
Description: Inhibition of human recombinant topoisomerase 1-mediated relaxation of supercoiled pUC19 DNA assessed as formation of nicked DNA at 1 to 50 uM using ethidium bromide staining by agarose gel electrophoresis. The gist of the method: (§1)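 Supercoiled pUC19 plasmid (130 ng) was incubated with 4 units of human recombinant Top1 at 37 °C for 45 min in relaxation buffer (50 mM Tris pH 7.8, 50 mM KCl, 10 mM MgCl2, 1 mM DTT, 1 mM EDTA, 1 mM ATP) with increasing compound concentrations. Products were resolved on 1% agarose at room temperature, 2 h at 120 V, then stained with ethidium bromide and imaged under UV.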

In test [2] the test system is Calf thymus DNA. Description: Binding affinity to calf thymus DNA at 20 uM by UV-vis spectrophotometry analysis. Type of test: nucleic-acid assay. The settings on record: Bos taurus.
The target in test [3] is T1, DNA topoisomerase 1 (Homo sapiens). As to the kind of experiment: Inhibition of human recombinant topoisomerase 1 assessed as cleavage of 117-mer DNA fragment at 0.5 to 5 uM using ethidium bromide staining by agarose gel electrophoresis analysis.
In test [4] the test system is HT-29. As to the kind of experiment: Cytotoxicity against human HT-29 cells after 72 hrs by MTS assay. Type of test: functional, cell-based. As to conditions: HT-29, 72 h. A general note: Formazan colour is commonly taken as a measure of viable cells.
Test [5] concerns Calf thymus DNA. Description: Binding affinity to calf thymus DNA by circular dichroism analysis. The settings on record: Bos taurus. Type of test: nucleic-acid assay. Background: Circular dichroism is the unequal absorption of left and right circularly polarised light.
The target in test [6] is T1, DNA topoisomerase 1 (Homo sapiens). As to the kind of experiment: Inhibition of camptothecin-induced poisoning effect of human topoisomerase 1 assessed as suppression of CPT-induced 117 bp DNA cleavage by SDS-PAGE analysis.
A further test has as its system Nucleic Acid. Description: Binding affinity to 265 bp of 3'-end-radio-labelled DNA fragment at 0.5 to 5 uM treated 15 mins before Dnase 1-mediated digestion by footprinting assay. Type of test: nucleic-acid assay. The method in brief: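 DNase I footprinting. It was equilibrated with compound for 15 min at 37 °C, then digested 3 min with DNase I (0.01 unit/ml) in 20 mM NaCl, 2 mM MgCl2, 2 mM MnCl2, pH 7.3. Samples were lyophilised, denatured at 90 °C and run on an 8% denaturing polyacrylamide gel.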

Test [7] has as its target DNA topoisomerase 2-alpha (Homo sapiens) (UniProt P11388). As to the kind of experiment: Inhibition of human topoisomerase 2 assessed as formation of linear form of supercoiled pUC19 DNA at 50 uM after 45 mins using ethidium bromide staining by agarose gel analysis.
Test [8] concerns the target T1, DNA topoisomerase 1 (Homo sapiens). Description: Inhibition of human recombinant topoisomerase 1-mediated relaxation of supercoiled pUC19 DNA assessed as formation of nicked DNA at 0.2 to 10 uM using ethidium bromide staining by agarose gel electrophoresis. The method in brief:
as §1

For test [9] the target is unchanged. As to the kind of experiment: Inhibition of human recombinant topoisomerase 1 assessed as cleavage of 117-mer DNA fragment at 20 to 50 uM using ethidium bromide staining by agarose gel electrophoresis analysis.
For test [10], the target named is DNA topoisomerase 2-alpha (Homo sapiens) (UniProt P11388). Description: Inhibition of human topoisomerase 2 assessed as formation of nicked form of supercoiled pUC19 DNA at 50 uM after 45 mins using ethidium bromide staining by agarose gel analysis.
The target in test [11] is T1, DNA topoisomerase 1 (Homo sapiens). As to the kind of experiment: Inhibition of human recombinant topoisomerase 1-mediated relaxation of supercoiled pUC19 DNA assessed as formation of nicked DNA at 0.1 to 5 uM using ethidium bromide staining by agarose gel electrophoresis. The gist of the method:
as §1

Test [12] deals with HT-29. Description: Cell cycle arrest in human HT-29 cells at G2/M phase at 0.1 to 2.5 uM after 48 hrs using propidium iodide staining by FACS analysis. It counts as functional, cell-based. The gist of the method:
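Exponentially growing HT-29 colon carcinoma cells (300,000 per well) were plated for 24 h, then exposed to 0.1, 1 or 2.5 µM compound for 48 h. Cells were fixed, stained with propidium iodide and analysed by flow cytometry (FACScan).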

Test [13] deals with DNA topoisomerase 2-alpha (Homo sapiens) (UniProt P11388). As to conditions: 50 uM.
Test [14] shares this target. The settings on record: 50 uM. This is another data set of the same source.

Activity calls are given as the source filed them. No cut-off for these calls is given here.

Sequence of DNA topoisomerase 2-alpha (Homo sapiens) (P11388 whole entry): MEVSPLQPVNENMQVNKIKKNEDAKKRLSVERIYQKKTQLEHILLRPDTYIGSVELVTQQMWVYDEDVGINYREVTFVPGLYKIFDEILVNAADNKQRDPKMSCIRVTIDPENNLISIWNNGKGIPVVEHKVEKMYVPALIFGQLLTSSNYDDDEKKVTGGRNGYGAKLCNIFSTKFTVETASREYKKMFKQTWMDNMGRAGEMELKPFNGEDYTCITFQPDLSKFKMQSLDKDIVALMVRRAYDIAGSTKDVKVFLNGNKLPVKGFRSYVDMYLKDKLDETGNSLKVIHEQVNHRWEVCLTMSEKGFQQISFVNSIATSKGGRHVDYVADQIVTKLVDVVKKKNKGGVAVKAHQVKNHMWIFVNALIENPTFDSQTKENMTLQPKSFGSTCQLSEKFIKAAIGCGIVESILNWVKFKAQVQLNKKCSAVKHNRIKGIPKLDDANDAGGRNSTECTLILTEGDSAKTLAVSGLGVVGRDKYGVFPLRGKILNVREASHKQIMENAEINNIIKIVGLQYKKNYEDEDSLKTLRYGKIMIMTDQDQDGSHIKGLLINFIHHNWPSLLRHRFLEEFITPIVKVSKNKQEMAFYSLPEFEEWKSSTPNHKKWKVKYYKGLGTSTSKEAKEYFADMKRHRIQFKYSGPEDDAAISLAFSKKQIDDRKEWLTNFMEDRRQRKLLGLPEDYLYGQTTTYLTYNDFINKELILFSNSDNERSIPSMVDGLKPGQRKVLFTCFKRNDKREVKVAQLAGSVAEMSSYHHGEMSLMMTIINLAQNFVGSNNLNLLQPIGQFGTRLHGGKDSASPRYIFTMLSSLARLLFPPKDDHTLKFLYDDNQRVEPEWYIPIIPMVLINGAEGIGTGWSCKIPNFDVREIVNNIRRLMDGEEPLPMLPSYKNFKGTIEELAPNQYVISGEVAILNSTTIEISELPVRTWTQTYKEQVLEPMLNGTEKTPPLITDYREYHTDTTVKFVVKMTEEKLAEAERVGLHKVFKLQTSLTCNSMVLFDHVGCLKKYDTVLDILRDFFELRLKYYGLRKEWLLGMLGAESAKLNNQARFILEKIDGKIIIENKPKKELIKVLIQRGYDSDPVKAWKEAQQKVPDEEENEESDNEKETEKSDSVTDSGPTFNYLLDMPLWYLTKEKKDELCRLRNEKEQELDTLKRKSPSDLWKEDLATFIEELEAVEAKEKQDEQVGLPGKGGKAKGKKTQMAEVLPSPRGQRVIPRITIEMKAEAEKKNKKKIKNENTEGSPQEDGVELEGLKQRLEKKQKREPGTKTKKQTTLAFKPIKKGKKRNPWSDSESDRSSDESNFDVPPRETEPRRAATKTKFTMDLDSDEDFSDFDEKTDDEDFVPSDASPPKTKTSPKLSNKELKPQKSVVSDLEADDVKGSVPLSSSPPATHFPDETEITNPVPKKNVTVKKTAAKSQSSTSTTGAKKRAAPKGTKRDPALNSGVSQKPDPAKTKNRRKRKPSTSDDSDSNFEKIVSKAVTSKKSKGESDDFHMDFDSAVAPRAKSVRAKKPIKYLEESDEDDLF

For the molecule `CCN(CC)CCn1c(=O)c2cc(OC)c(OC)cc2c2ccc3ncccc3c21`, the “Topoisomerase 1 inhibition (active/inactive)” value in test [1] is “Active”. Besides, the outcome in the test with Calf thymus DNA [2] and in the test on Calf thymus DNA [5] was Active. Moreover, the inhibition result in test [3] was “inactive”. For the same molecule, the IC50 – broadly, the midpoint of a concentration-inhibition curve – with HT-29 [4] turned out to be 2.63 µM. In addition, the inhibition result in [6] was “Dose-dependent effect”.
For the molecule `COc1cc2c(=O)n(CCCN(C)C)c3c4cccnc4ccc3c2cc1OC`, in [1], the “Topoisomerase 1 inhibition (active/inactive)” value is “Active”. Also, the result in the test on Calf thymus DNA [2] and in the test on Calf thymus DNA [5] was Active. The molecule further had an IC50 with HT-29 [4] of 4.98 µM. Further, the inhibition result in test [6] is “Dose-dependent effect”.
Consider `COc1cc2c(=O)n(CCN(C)C)c3c4ccncc4ccc3c2cc1OC`, for which, in [1], the “Topoisomerase 1 inhibition (active/inactive)” value was “Active”. In addition, the outcome with Calf thymus DNA [2] and in the test with Calf thymus DNA [5] was Active. Moreover, in [3], the inhibition entry was “inactive”. The midpoint of inhibition with HT-29 [4], the IC50, lay at 1.42 µM. Moreover, the inhibition entry in test [6] is “Dose-dependent effect”.
As to `CN(C)CCCNc1nc2c3cccnc3ccc2c2cc3c(cc12)OCO3`, the “Topoisomerase 1 inhibition (active/inactive)” value in [1] is “Active”. The outcome with Calf thymus DNA [2] and with Calf thymus DNA [5] was Active. Also, in [3], the inhibition entry is “inactive”. In addition, the IC50 in the test on HT-29 [4] stood at 1.73 µM. The inhibition entry in the test with Nucleic Acid was “Active”. Moreover, the inhibition result in test [6] is “Dose-dependent effect”.
With `COc1cc2c(NCCN(C)C)nc3c4ccncc4ccc3c2cc1OC`, the inhibition entry in test [7], in [9] and in [10] was “inactive” in each case. The result in the test with Calf thymus DNA [2], with HT-29 [12] and in the test with Calf thymus DNA [5] was Active. In addition, the inhibition result (in test [8]; with Nucleic Acid) was “Active” each time. For the same molecule, the “Top1 relaxation inhibition (qualitative call)” value in test [11] is “Active”. The molecule also displayed an IC50 with HT-29 [4] of 1.02 µM. The inhibition entry in test [6] was “Dose-dependent effect”.
For `COc1cc([C@@H]2c3cc4c(cc3[C@@H](O[C@@H]3O[C@@H]5CO[C@@H](C)O[C@H]5[C@H](O)[C@H]3O)[C@H]3COC(=O)[C@H]23)OCO4)cc(OC)c1O`, the inhibition result in test [13] and in test [14] was “Active” each time.
Regarding `COc1cc2c(=O)n(CCCN(C)C)c3c4ccncc4ccc3c2cc1OC`, the “Topoisomerase 1 inhibition (active/inactive)” value in test [1] was “Active”. The result in the test on Calf thymus DNA [2] and with Calf thymus DNA [5] was Active. Besides, in test [3], the inhibition result was “inactive”. Besides, the IC50 with HT-29 [4] worked out at 6.11 µM. The inhibition result in test [6] was “Dose-dependent effect”.
As for `COc1cc2c(=O)n(CCN(C)C)c3c4cccnc4ccc3c2cc1OC`, the “Topoisomerase 1 inhibition (active/inactive)” value in test [1] is “Active”. Further, the result with Calf thymus DNA [2] and with Calf thymus DNA [5] was Active. Further, the inhibition entry in [3] is “inactive”. This molecule also had an IC50 in the test on HT-29 [4] of 1.66 µM. In addition, the inhibition result in [6] was “Dose-dependent effect”.
As to `COc1cc2c[n+](C)c3c4cc5c(cc4ccc3c2cc1OC)OCO5` [NITIDINE CHLORIDE], the inhibition entry in test [7], in test [3] and in test [10] was “inactive” throughout. Moreover, the outcome in the test with Calf thymus DNA [2] and in the test on Calf thymus DNA [5] was Active. For the same molecule, in test [11], the “Top1 relaxation inhibition (qualitative call)” value was “Active”. The molecule also yielded an IC50 in the test on HT-29 [4] of 2.75 µM.
As to `CCN(CC)CCCNc1nc2c3cccnc3ccc2c2cc3c(cc12)OCO3`, the inhibition entry in test [7], in test [9] and in [10] was “inactive” each time. The result in the test on Calf thymus DNA [2] and with Calf thymus DNA [5] was Active. Besides, the inhibition result in test [8] is “Active”. Further, the IC50 with HT-29 [4] amounted to 1.83 µM. Moreover, in test [6], the inhibition entry is “Dose-dependent effect”.
On to `CCN(CC)CCn1c(=O)c2cc(OC)c(OC)cc2c2ccc3cnccc3c21`, for which, in test [1], the “Topoisomerase 1 inhibition (active/inactive)” value was “Active”. The outcome in the test with Calf thymus DNA [2] and with Calf thymus DNA [5] was Active. Further, the inhibition entry in [3] is “inactive”. It took 1.82 µM to reach half-maximal inhibition in the test on HT-29 [4] (IC50). For the same molecule, in test [6], the inhibition entry was “Dose-dependent effect”.

For the origin of these results see ChEMBL document CHEMBL1782029, “Synthesis and biological evaluation of N-substituted benzo[c]phenanthrolines and benzo[c]phenanthrolinones as antiproliferative agents” (Eur J Med Chem, 2011).
